Test results taken from ChEMBL document CHEMBL1275435, “A naturally occurring proline-to-alanine amino acid change in Fks1p in Candida parapsilosis, Candida orthopsilosis, and Candida metapsilosis accounts for reduced echinocandin susceptibility” (Antimicrob Agents Chemother, 2008).
Converted amounts (≈) assume the structure as drawn. *1 amine or outer side, *2 acyl side, *3 side chain or, on linkers, in order; H or OH if unused. Where a SMILES comes first, the peptide text is derived from it. Bridges are numbered along the chain shown (N, C = ends). [ ]: non-standard residue; d: D form. The star is where a group is joined. hTyr(3S-OH,4S-OH,3'-OSO3H) = N[C@H](C(=O)O)[C@H](O)[C@@H](O)c1ccc(O)c(OS(=O)(=O)O)c1; Orn(4R-OH,5R-OH) = O=C([C@H](C[C@@H](O)[C@@H](O)N[*:3])N[*:1])[*:2]; Pro(3S-OH,4S-Me) = C[C@H]1CN[C@H](C(=O)O)[C@H]1O; X1 = CCCCCOc1ccc(-c2cc(-c3ccc(C(=O)*)cc3)no2)cc1; Gln(3R-OH) = NC(=O)C[C@@H](O)[C@H](N)C(=O)O; Hyp = O=C(O)[C@@H]1C[C@@H](O)CN1

What was measured:
Candida parapsilosis [1] = test: Antifungal activity against Candida parapsilosis ATCC 22019 by CLSI method; type: functional; details: Lodderomyces parapsilosis
Candida metapsilosis [2] = test: Antifungal activity against Candida metapsilosis 960161 by CLSI method; type: functional; details: Lodderomyces metapsilosis
Saccharomyces cerevisiae [3] = test: Antifungal activity against FKS1 deficient Saccharomyces cerevisiae BY4742 by CLSI method; type: functional
Candida orthopsilosis [4] = test: Antifungal activity against Candida orthopsilosis H10 by CLSI method; type: functional; details: Lodderomyces orthopsilosis
[5] = Inhibition of Candida glabrata ATCC 90030 glucan synthase assessed as [3H]UDPG incorporation; design: species or system Nakaseomyces glabratus
Procedure, shortened: (§1)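 Cells were grown with vigorous shaking at 30°C to early stationary phase in YPD. Membrane GS was partially purified by product entrapment, using 10-fold more cells for low-activity strains. The polymerization assay was started by adding GS, with drug serially diluted from 0.01 to 10,000 ng/ml. Reactions ran 60 min at 25°C and were stopped on ice. IC50 came from sigmoidal variable-slope fits, as arithmetic means ± SD of three repetitions on three days.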

Candida albicans [6] = test: Antifungal activity against Candida albicans M122 by CLSI method; type: functional
[7] = Inhibition of Candida albicans Sc5314 glucan synthase assessed as [3H]UDPG incorporation; procedure, shortened: as §1
[8] = Inhibition of Candida metapsilosis 960161 glucan synthase assessed as [3H]UDPG incorporation; procedure, shortened: as §1
Nakaseomyces glabratus [9] = test: Antifungal activity against Candida glabrata ATCC 90030 by CLSI method; type: functional
Candida parapsilosis [10] = test: Antifungal activity against Candida parapsilosis H4 by CLSI method; type: functional; details: Lodderomyces parapsilosis
[11] = Inhibition of Saccharomyces cerevisiae BY4742 glucan synthase assessed as [3H]UDPG incorporation; procedure, shortened: as §1
Candida albicans [12] = test: Antifungal activity against Candida albicans ATCC 36082 by CLSI method; type: functional
[13] = Inhibition of Candida parapsilosis ATCC 22019 glucan synthase by assessed as [3H]UDPG incorporation; procedure, shortened: as §1
Candida albicans [14] = test: Antifungal activity against Candida albicans ATCC 90028 by CLSI method; type: functional
Candida albicans [15] = test: Antifungal activity against Candida albicans Sc5314 by CLSI method; type: functional
[16] = Inhibition of Candida orthopsilosis 981224 glucan synthase assessed as [3H]UDPG incorporation; procedure, shortened: as §1
[17] = Inhibition of Candida albicans ATCC 90028 glucan synthase assessed as [3H]UDPG incorporation; procedure, shortened: as §1
Saccharomyces cerevisiae [18] = test: Antifungal activity against Saccharomyces cerevisiae BY4742 by CLSI method; type: functional
[19] = Inhibition of Candida albicans ATCC 36082 glucan synthase assessed as [3H]UDPG incorporation; procedure, shortened: as §1
[20] = Inhibition of Candida metapsilosis am-2006-0113 glucan synthase assessed as [3H]UDPG incorporation; procedure, shortened: as §1
Candida parapsilosis [21] = test: Antifungal activity against Candida parapsilosis H5 by CLSI method; type: functional; details: Lodderomyces parapsilosis
[22] = Inhibition of Candida glabrata T51916 glucan synthase assessed as [3H]UDPG incorporation; design: species or system Nakaseomyces glabratus; procedure, shortened: as §1
Nakaseomyces glabratus [23] = test: Antifungal activity against Candida glabrata T51916 by CLSI method; type: functional
[24] = Inhibition of Candida orthopsilosis H10 glucan synthase assessed as [3H]UDPG incorporation; procedure, shortened: as §1
[25] = Inhibition of Saccharomyces cerevisiae BY4742-FKS1P649A mutant glucan synthase assessed as [3H]UDPG incorporation; procedure, shortened: as §1
[26] = Inhibition of Candida parapsilosis H5 glucan synthase assessed as [3H]UDPG incorporation; procedure, shortened: as §1
Saccharomyces cerevisiae [27] = test: Antifungal activity against Saccharomyces cerevisiae BY4742-FKS1P649A mutant by CLSI method; type: functional
Procedure, shortened: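 Broth microdilution following CLSI M27-A2, run in YPD broth (1% yeast extract, 2% Bacto peptone, 2% dextrose). MICs are geometric means of at least three repetitions on three separate days.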

Candida orthopsilosis [28] = test: Antifungal activity against Candida orthopsilosis 981224 by CLSI method; type: functional; details: Lodderomyces orthopsilosis
[29] = Inhibition of Candida parapsilosis H4 glucan synthase assessed as [3H]UDPG incorporation; procedure, shortened: as §1
Candida metapsilosis [30] = test: Antifungal activity against Candida metapsilosis am-2006-0113 by CLSI method; type: functional; details: Lodderomyces metapsilosis
[31] = Inhibition of Candida albicans M122 glucan synthase assessed as [3H]UDPG incorporation; procedure, shortened: as §1

CC[C@H](C)C[C@H](C)CCCCCCCCC(=O)N[C@H]1C[C@@H](O)[C@@H](NCCN)NC(=O)[C@@H]2[C@@H](O)CCN2C(=O)[C@H]([C@H](O)CCN)NC(=O)[C@H]([C@H](O)[C@@H](O)c2ccc(O)cc2)NC(=O)[C@@H]2C[C@@H](O)CN2C(=O)[C@H]([C@@H](C)O)NC1=O [CASPOFUNGIN]
MIC (Candida parapsilosis [1]): 1.4 µg/mL (≈ 1.28 µM)
MIC (Candida metapsilosis [2]): 1 µg/mL (≈ 0.915 µM)
MIC (Saccharomyces cerevisiae [3]): 0.02 µg/mL (≈ 0.0183 µM)
MIC (Candida orthopsilosis [4]): 1 µg/mL (≈ 0.915 µM)
IC50 [5]: 0.00312 µg/mL (≈ 0.00285 µM)
MIC (Candida albicans [6]): 4 µg/mL (≈ 3.66 µM)
Ki [7]: 0.00297 µg/mL (≈ 0.00272 µM)
IC50 [8]: 0.02515 µg/mL (≈ 0.023 µM)
Ki [8]: 0.08045 µg/mL (≈ 0.0736 µM)
MIC (Nakaseomyces glabratus [9]): 0.1 µg/mL (≈ 0.0915 µM)
MIC (Candida parapsilosis [10]): 2.24 µg/mL (≈ 2.05 µM)
IC50 [11]: 0.06554 µg/mL (≈ 0.0599 µM)
Ki [11]: 0.18394 µg/mL (≈ 0.168 µM)
MIC (Candida albicans [12]): 0.2 µg/mL (≈ 0.183 µM)
IC50 [13]: 0.02121 µg/mL (≈ 0.0194 µM)
Ki [13]: 0.04799 µg/mL (≈ 0.0439 µM)
MIC (Candida albicans [14]): 0.2 µg/mL (≈ 0.183 µM)
MIC (Candida albicans [15]): 0.4 µg/mL (≈ 0.366 µM)
IC50 [16]: 0.07526 µg/mL (≈ 0.0688 µM)
Ki [16]: 0.0074 µg/mL (≈ 0.00677 µM)
IC50 [17]: 0.00052 µg/mL (≈ 0.000476 µM)
Ki [17]: 0.00095 µg/mL (≈ 0.000869 µM)
MIC (Saccharomyces cerevisiae [18]): 0.03 µg/mL (≈ 0.0274 µM)
IC50 [19]: 0.0006 µg/mL (≈ 0.000549 µM)
Ki [19]: 0.00046 µg/mL (≈ 0.000421 µM)
IC50 [20]: 0.04028 µg/mL (≈ 0.0368 µM)
Ki [20]: 0.0769 µg/mL (≈ 0.0703 µM)
MIC (Candida parapsilosis [21]): 2.24 µg/mL (≈ 2.05 µM)
IC50 [22]: 0.1575 µg/mL (≈ 0.144 µM)
Ki [22]: 0.1945 µg/mL (≈ 0.178 µM)
MIC (Nakaseomyces glabratus [23]): 2 µg/mL (≈ 1.83 µM)
IC50 [24]: 0.05816 µg/mL (≈ 0.0532 µM)
Ki [24]: 0.00429 µg/mL (≈ 0.00392 µM)
IC50 [25]: 1.32867 µg/mL (≈ 1.22 µM)
Ki [25]: 1.215 µg/mL (≈ 1.11 µM)
IC50 [26]: 0.01253 µg/mL (≈ 0.0115 µM)
Ki [26]: 0.00601 µg/mL (≈ 0.0055 µM)
MIC (Saccharomyces cerevisiae [27]): 0.5 µg/mL (≈ 0.457 µM)
MIC (Candida orthopsilosis [28]): 0.79 µg/mL (≈ 0.723 µM)
IC50 [29]: 0.07919 µg/mL (≈ 0.0724 µM)
Ki [29]: 0.00393 µg/mL (≈ 0.00359 µM)
MIC (Candida metapsilosis [30]): 0.79 µg/mL (≈ 0.723 µM)
IC50 [31]: 0.07948 µg/mL (≈ 0.0727 µM)
Ki [31]: 0.292 µg/mL (≈ 0.267 µM)

CCCCCOc1ccc(-c2cc(-c3ccc(C(=O)N[C@H]4C[C@@H](O)[C@@H](O)NC(=O)[C@@H]5[C@@H](O)[C@@H](C)CN5C(=O)[C@H]([C@H](O)CC(N)=O)NC(=O)[C@H]([C@H](O)[C@@H](O)c5ccc(O)c(OS(=O)(=O)O)c5)NC(=O)[C@@H]5C[C@@H](O)CN5C(=O)[C@H]([C@@H](C)O)NC4=O)cc3)no2)cc1 [MICAFUNGIN] (X1-[Orn(4R-OH,5R-OH)]T[Hyp][hTyr(3S-OH,4S-OH,3'-OSO3H)][Gln(3R-OH)][Pro(3S-OH,4S-Me)]; lactam 1-C)
MIC (Candida parapsilosis [1]): 1.6 µg/mL (≈ 1.26 µM)
MIC (Candida metapsilosis [2]): 1.59 µg/mL (≈ 1.25 µM)
MIC (Saccharomyces cerevisiae [3]): 0.015 µg/mL (≈ 0.0118 µM)
MIC (Candida orthopsilosis [4]): 0.63 µg/mL (≈ 0.496 µM)
IC50 [5]: 0.00068 µg/mL (≈ 0.000535 µM)
MIC (Candida albicans [6]): 0.25 µg/mL (≈ 0.197 µM)
IC50 [7]: 0.05825 µg/mL (≈ 0.0459 µM)
Ki [7]: 0.0275 µg/mL (≈ 0.0216 µM)
IC50 [8]: 0.11373 µg/mL (≈ 0.0895 µM)
Ki [8]: 0.3825 µg/mL (≈ 0.301 µM)
MIC (Nakaseomyces glabratus [9]): 0.06 µg/mL (≈ 0.0472 µM)
MIC (Candida parapsilosis [10]): 1.12 µg/mL (≈ 0.882 µM)
IC50 [11]: 0.15945 µg/mL (≈ 0.126 µM)
Ki [11]: 0.17901 µg/mL (≈ 0.141 µM)
MIC (Candida albicans [12]): 0.02 µg/mL (≈ 0.0157 µM)
IC50 [13]: 0.24527 µg/mL (≈ 0.193 µM)
Ki [13]: 0.476 µg/mL (≈ 0.375 µM)
MIC (Candida albicans [14]): 0.03 µg/mL (≈ 0.0236 µM)
MIC (Candida albicans [15]): 0.05 µg/mL (≈ 0.0394 µM)
IC50 [16]: 0.07752 µg/mL (≈ 0.061 µM)
Ki [16]: 0.248 µg/mL (≈ 0.195 µM)
IC50 [17]: 0.0102 µg/mL (≈ 0.00803 µM)
Ki [17]: 0.0235 µg/mL (≈ 0.0185 µM)
MIC (Saccharomyces cerevisiae [18]): 0.03 µg/mL (≈ 0.0236 µM)
IC50 [19]: 0.01888 µg/mL (≈ 0.0149 µM)
Ki [19]: 0.0155 µg/mL (≈ 0.0122 µM)
IC50 [20]: 0.07032 µg/mL (≈ 0.0554 µM)
Ki [20]: 0.266 µg/mL (≈ 0.209 µM)
MIC (Candida parapsilosis [21]): 1.26 µg/mL (≈ 0.992 µM)
IC50 [22]: 0.11235 µg/mL (≈ 0.0884 µM)
Ki [22]: 0.51 µg/mL (≈ 0.401 µM)
MIC (Nakaseomyces glabratus [23]): 0.4 µg/mL (≈ 0.315 µM)
IC50 [24]: 0.1527 µg/mL (≈ 0.12 µM)
Ki [24]: 0.1775 µg/mL (≈ 0.14 µM)
IC50 [25]: 5.199 µg/mL (≈ 4.09 µM)
Ki [25]: 5.7065 µg/mL (≈ 4.49 µM)
IC50 [26]: 0.49363 µg/mL (≈ 0.389 µM)
Ki [26]: 0.261 µg/mL (≈ 0.205 µM)
MIC (Saccharomyces cerevisiae [27]): 0.5 µg/mL (≈ 0.394 µM)
MIC (Candida orthopsilosis [28]): 1.26 µg/mL (≈ 0.992 µM)
IC50 [29]: 0.34083 µg/mL (≈ 0.268 µM)
Ki [29]: 0.486 µg/mL (≈ 0.383 µM)
MIC (Candida metapsilosis [30]): 1.59 µg/mL (≈ 1.25 µM)
IC50 [31]: 0.9431 µg/mL (≈ 0.742 µM)
Ki [31]: 2.59 µg/mL (≈ 2.04 µM)
